A short description of one experiment: ABTS assay. The conditions noted are these: isolated compounds; mean ± SD. A digest of the protocol: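 ABTS radical-scavenging capacity of isolated compounds, from a modified literature method. Activity was read from a trolox calibration curve (7.78–1000 μM) and expressed as trolox equivalents (μM TE/mM). Ascorbic acid and quercetin served as positive controls, MeOH as negative control. Each sample was run in triplicate (n = 3); values are mean ± SD.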

The target of the next experiment is α-glucosidase (yeast) (Saccharomyces cerevisiae, UniProt P53341). Briefly: Inhibition of α-glucosidase. It is filed as biochemical. The conditions noted are these: read-out: α-glucosidase assay IC50; yeast enzyme; mean ± SD.
α-glucosidase (yeast), sequence (P53341 whole entry): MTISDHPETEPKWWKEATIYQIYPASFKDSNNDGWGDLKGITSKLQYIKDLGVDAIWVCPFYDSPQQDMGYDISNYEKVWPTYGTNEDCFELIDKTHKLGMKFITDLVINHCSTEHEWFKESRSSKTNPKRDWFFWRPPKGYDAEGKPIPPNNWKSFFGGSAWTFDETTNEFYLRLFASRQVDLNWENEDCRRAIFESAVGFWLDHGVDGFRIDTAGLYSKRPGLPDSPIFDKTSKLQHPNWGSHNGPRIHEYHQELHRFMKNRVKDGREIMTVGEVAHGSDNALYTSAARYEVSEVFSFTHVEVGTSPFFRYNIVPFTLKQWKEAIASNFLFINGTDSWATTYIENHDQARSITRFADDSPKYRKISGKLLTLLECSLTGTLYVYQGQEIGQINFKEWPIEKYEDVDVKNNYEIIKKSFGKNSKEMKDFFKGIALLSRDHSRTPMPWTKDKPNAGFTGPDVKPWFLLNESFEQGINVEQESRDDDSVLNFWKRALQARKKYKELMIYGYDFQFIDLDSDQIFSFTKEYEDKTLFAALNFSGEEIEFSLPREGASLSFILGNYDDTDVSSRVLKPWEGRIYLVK
A further experiment in a line: FRAP assay. The conditions noted are these: isolated compounds; mean ± SD. A digest of the protocol:
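FRAP: Fe3+ is reduced to Fe2+, which TPTZ chelates to form the Fe2+-TPTZ complex. Activity of isolated compounds was read from a trolox standard curve (7.78–1000 μM) and expressed as μM TE/mM. Quercetin and ascorbic acid were positive controls, MeOH the negative control. Triplicate runs (n = 3); mean ± SD.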

Experiment [1] has as its target T1, porcine pancreatic lipase (PPL) (Sus scrofa, UniProt P00591).
T1 sequence (P00591 1-450): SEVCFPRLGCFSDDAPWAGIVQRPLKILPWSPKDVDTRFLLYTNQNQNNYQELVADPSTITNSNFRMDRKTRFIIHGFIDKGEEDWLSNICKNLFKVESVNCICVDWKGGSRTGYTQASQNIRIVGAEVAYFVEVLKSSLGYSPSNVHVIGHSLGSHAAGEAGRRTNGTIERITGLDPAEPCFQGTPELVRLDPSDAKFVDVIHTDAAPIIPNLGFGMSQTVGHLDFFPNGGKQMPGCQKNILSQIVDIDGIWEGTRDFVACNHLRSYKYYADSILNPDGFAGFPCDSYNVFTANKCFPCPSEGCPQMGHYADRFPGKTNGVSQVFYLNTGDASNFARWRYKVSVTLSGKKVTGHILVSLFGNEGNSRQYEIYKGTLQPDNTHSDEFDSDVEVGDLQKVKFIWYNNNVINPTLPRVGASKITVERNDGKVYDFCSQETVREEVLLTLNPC
Briefly: Inhibition of pancreatic lipase. It counts as biochemical. The conditions noted are these: read-out: lipase assay IC50, mean ± SD.

The subject of experiment [2] is formation of advanced glycation end products (AGEs), BSA-methylglyoxal model. Briefly: BSA-methylglyoxal antiglycation assay. It is filed as biochemical, bovine. The conditions noted are these: read-out: BSA-methylglyoxal model IC50; isolated compounds; mean ± SD.
The next experiment can be described thus: DPPH assay. The conditions noted are these: mean ± SD; for DPPH assay TEAC: isolated compounds. A digest of the protocol:
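Reduction of the DPPH free radical by extracts, fractions or isolated compounds, done in 96-well format following a published procedure. Quercetin and ascorbic acid were positive controls and MeOH the negative control. Runs were in triplicate (n = 3), reported as mean ± SD. Total antioxidant capacity was expressed as trolox equivalent antioxidant capacity (TEAC).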

Experiment [3] has as its system formation of advanced glycation end products (AGEs), BSA-fructose model. Briefly: BSA-fructose antiglycation assay. It counts as biochemical, bovine. The conditions noted are these: read-out: BSA-fructose model IC50; isolated compounds; mean ± SD.
The test system of experiment [4] is formation of AGEs induced by glucose or methylglyoxal. The conditions noted are these: at 100 μM; cited from earlier work.

In general, IC50 refers to the point on the concentration scale where inhibition reaches its midpoint. As to “12β-O-benzoyl 3β,8β,12β,14β,20-pentahydroxy-(20S)-pregn-5-ene-3-O-β-D-glucopyranosyl-(1 → 4)-O-β-D-digitaloside [compound 1]”, the “ABTS assay TEAC” value in the experiment “ABTS assay” amounted to 12.14 ± 14.86 μM TE/mM. The IC50 at α-glucosidase (yeast) is 920 ± 20 µM; in experiment [1], above 100 µM; in experiment [2], above 1300 µM; in experiment [3], 502 ± 70.9 µM. For the same compound, in the experiment “FRAP assay”, the “FRAP assay TEAC” value came out at 17.96 ± 4.25 μM TE/mM. Further, the “DPPH assay TEAC” value in “DPPH assay” is given as 43.30 ± 3.12 μM TE/mM.
For the compound `O=C1O[C@H]([C@@H](O)CO)C(O)=C1O` [ascorbic acid, reference compound], the “ABTS assay TEAC” value in “ABTS assay” was found to be 1132.84 ± 20.25 μM TE/mM. Besides, the “FRAP assay TEAC” value in the experiment “FRAP assay” is on record as 1195.58 ± 4.41 μM TE/mM. Also, the “DPPH assay EC50” value in “DPPH assay” (extracts/fractions) turned out to be 2.76 ± 1.63 µg/mL. Moreover, the “DPPH assay TEAC” value in “DPPH assay” is 802.73 ± 32.63 μM TE/mM.
Take `CO[C@@H]1[C@@H](O)[C@H](O[C@H]2CC[C@@]3(C)C(=CC[C@]4(O)[C@@H]3CC[C@]3(C)[C@@H]([C@H](C)O[C@@H]5O[C@H](CO)[C@@H](O)[C@H](OC(=O)CC(C)C)[C@H]5O)CC[C@@]34O)C2)O[C@H](C)[C@@H]1O[C@@H]1O[C@H](CO)[C@@H](O)[C@H](O)[C@H]1O` [compound 2, 3β,8β,14β,20-tetrahydroxy-(20S)-pregn-5-ene-3-O-β-D-glucopyranosyl-(1 → 4)-O-β-D-digitaloside-20-O-3-Isoval-β-D-glucopyranoside]: in the experiment “ABTS assay”, the “ABTS assay TEAC” value is listed as 9.19 ± 15.59 μM TE/mM. For the same compound, the values for the IC50 (on α-glucosidase (yeast); in experiment [1]; in experiment [2]) were 670 ± 10 µM, above 100 µM and above 1300 µM, respectively. In addition, in the experiment “FRAP assay”, the “FRAP assay TEAC” value was 23.08 ± 1.89 μM TE/mM. The “DPPH assay TEAC” value in the experiment “DPPH assay” came out at 30.27 ± 2.70 μM TE/mM.
`O=c1cc(-c2ccc(O)cc2)oc2cc(O)c([C@@H]3O[C@H](CO)[C@@H](O)[C@H](O)[C@H]3O)c(O)c12` [isovitexin]: the “efficacy against formation of AGEs” value in experiment [4] is listed as “over 85%”.
For `O=c1c(O)c(-c2ccc(O)c(O)c2)oc2cc(O)cc(O)c12` [quercetin, reference compound], in “ABTS assay”, the “ABTS assay TEAC” value is 1435.38 ± 14.02 μM TE/mM. The “FRAP assay TEAC” value in the experiment “FRAP assay” worked out at 1373.75 ± 35.39 μM TE/mM. Also, the values for the IC50 in experiment [2] and in experiment [3] were 847.3 ± 1.04 µM and 50.6 ± 3.9 µM, respectively. Moreover, in “DPPH assay”, the “DPPH assay TEAC” value was found to be 953.94 ± 4.17 μM TE/mM.
For `O=c1cc(-c2ccc(O)cc2)oc2c([C@@H]3O[C@H](CO)[C@@H](O)[C@H](O)[C@H]3O)c(O)cc(O)c12` [vitexin], the “efficacy against formation of AGEs” value in experiment [4] is “over 85%”.
Take `CC[C@H](CC[C@@H](C)[C@H]1CC[C@H]2[C@@H]3CC=C4C[C@@H](O[C@@H]5O[C@H](CO)[C@@H](O)[C@H](O)[C@H]5O)CC[C@]4(C)[C@H]3CC[C@]12C)C(C)C` [β-sitosterol-glucoside]: the “ABTS assay TEAC” value in the experiment “ABTS assay” is on record as 11.81 ± 7.07 μM TE/mM. In addition, the “FRAP assay TEAC” value in “FRAP assay” was 66.21 ± 16.25 μM TE/mM. For the same compound, the values for the IC50 in experiment [2] and in experiment [3] were above 1300 µM and 1032 ± 2.48 µM, respectively. The “DPPH assay TEAC” value in the experiment “DPPH assay” was found to be 36.27 ± 10.39 μM TE/mM.
Turning to `CC[C@H](CC[C@@H](C)[C@H]1CC[C@H]2[C@@H]3CC=C4C[C@@H](O)CC[C@]4(C)[C@H]3CC[C@]12C)C(C)C` [β-sitosterol], the “ABTS assay TEAC” value in the experiment “ABTS assay” turned out to be 3.42 ± 9.77 μM TE/mM. Further, the “FRAP assay TEAC” value in the experiment “FRAP assay” is 13.50 ± 3.48 μM TE/mM. Besides, the IC50 in experiment [2] and in experiment [3] was above 1300 µM each time. The “DPPH assay TEAC” value in the experiment “DPPH assay” worked out at 37.87 ± 11.03 μM TE/mM.
